Rows were chosen to be rich in hits. Some 2.5% of all compounds tested hit in one or more screens of this group.
SIAE inh – human SIAE inhibitors, primary screen, biochemical, fluorescence polarization, FP-Rh probe, 1536-well HTS | Sialate O-acetylesterase (Homo sapiens), Q9HAT2 | SIAE FP-Rh probe binding | inhibition, % at 9.66 µM | hit rate 0.69% among 370,000;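 active means inhibition above a cutoff: mean of compounds within the control limits plus 3 SD of those, cut at about 17% in these data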;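 further: 0% = plate median of compound wells and 100% = probe without SIAE protein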
TCR-CD3 inh – inhibitors of human TCR-CD3 interaction, primary screen, biochemical, fluorescence, TAMRA-labeled TCR probe. inhibition, % at 9.4 µM. hit rate 0.37% among 360,000. AID 651800, 2012; in the data active means inhibition above about 19%;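 further: recombinant mutant TCR 2C K166C tagged with TAMRA read by polarization; 0% = receptor in buffer alone and 100% = receptor with positive control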
HTRA1 inhibitor – HTRA1 serine protease inhibitors, primary screen, biochemical, fluorescence polarization, HTS; Q92743; recombinant HTRA1, FP-rhodamine activity-based probe; inhibition, % at 5.96 µM; hit rate 0.5% among 340,000; in the data active means inhibition above about 36%;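 further: 0% = enzyme with DMSO and 100% = wells lacking enzyme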
Target sequence (Q92743 whole entry, looked up): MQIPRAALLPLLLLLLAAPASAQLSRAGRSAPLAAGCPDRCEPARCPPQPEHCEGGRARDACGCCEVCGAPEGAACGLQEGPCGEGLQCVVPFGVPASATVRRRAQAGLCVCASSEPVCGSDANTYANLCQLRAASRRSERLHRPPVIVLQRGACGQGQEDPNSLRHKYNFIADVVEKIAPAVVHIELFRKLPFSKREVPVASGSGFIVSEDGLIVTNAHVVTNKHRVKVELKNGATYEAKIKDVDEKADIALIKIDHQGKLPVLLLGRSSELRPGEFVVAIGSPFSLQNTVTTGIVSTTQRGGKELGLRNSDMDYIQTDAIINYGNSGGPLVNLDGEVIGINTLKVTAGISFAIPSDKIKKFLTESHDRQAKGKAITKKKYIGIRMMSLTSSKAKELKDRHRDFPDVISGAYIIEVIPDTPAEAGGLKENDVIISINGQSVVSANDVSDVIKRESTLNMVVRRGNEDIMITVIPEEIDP
mABHD4 FP – ABHD4 inhibitors, primary screen, biochemical, fluorescence polarization, mouse; (Lyso)-N-acylphosphatidylethanolamine lipase (Mus musculus), Q8VD66; purified mABHD4, FP-Rh probe fluorescence polarization; inhibition, % at 8.92 µM; hit rate 0.54% among 370,000; AID 720543, 2013;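 active means inhibition exceeding the mean over every tested compound plus 3 SD, cut at about 30% in these data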;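 further: 0% = plate median of compound wells and 100% = S159A mutant with DMSO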
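assay system = mABHD4 protein | compound dosing = single nominal dose of 8.92 µM, 0.89% DMSO final | read-out basis = percent inhibition of probe binding, normalized to plate controls | schedule = Enzyme–compound pre-incubation 45 min, then probe 60 min, both 25 °C | detection = fluorescence polarization, excitation 525 nm, emission 598 nm, BODIPY TMR filters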
rCAG RNA binder – binders of r(CAG) RNA repeats, primary screen, biochemical, fluorescence. r(CAG) RNA repeat, TO-PRO-1 dye displacement fluorescence. inhibition, % at 3 µM. hit rate 1.3% among 370,000. AID 651821, 2012;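 active means inhibition above the plate cutoff, the mean of all test compounds on that plate plus 3 SD, cut at about 35% in these data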;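 further: 0% = DMSO alone and 100% = 100 µM mitoxantrone as full dye displacement; higher means more dye released from RNA so lower well fluorescence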
rCAG binder conf – small molecules binding CAG repeat RNA – biochemical, fluorescence, confirmation; hit rate 70% among 4,300; r(CAG) RNA repeat, TO-PRO-1 dye displacement fluorescence; inhibition, % at 3 µM; AID 652065, 2013; shares compounds with rCAG RNA binder;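 active means inhibition above a per-plate cutoff, the mean inhibition of sample wells plus 3 SD, cut at about 35% in these data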;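 further: loss of TO-PRO-1 fluorescence as compound displaces dye from 1x1 AA loop RNA; 0% = DMSO only wells and 100% = 100 µM mitoxantrone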
DNA CAG counter – displacement of TO-PRO-1 from CAG DNA duplex, counter-screen for rCAG RNA repeat binder project, biochemical, fluorescence, TO-PRO-1 dye, d(CAG) DNA oligo; shares compounds with rCAG RNA binder; hit rate 94% among 4,300; AID 652068, 2013; inhibition, % at 3 µM; d(CAG) DNA oligo TO-PRO-1 dye displacement;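 active means inhibition above its plate's cutoff, the mean test-well inhibition plus 3 SD, cut at about 4.8% in these data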;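 further: 0% = DNA dye mix with DMSO and 100% = 100 µM mitoxantrone; hits displace the dye from DNA and so lower well fluorescence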
Active calls of the source: *; / = no result given; ! = not active in a repeat.

SMILES	SIAE inh	TCR-CD3 inh	HTRA1 inhibitor	mABHD4 FP	rCAG RNA binder	rCAG binder conf	DNA CAG counter
COc1cc(/C=C2\C(=N)N3N=C(S(C)(=O)=O)SC3=NC2=O)cc(OC)c1OCCOc1cccc(C)c1	-18	6	-23	17	51*	89*	69*
Cc1noc(NS(=O)(=O)c2ccc(NC(=O)CCN3C(=O)c4ccccc4C3=O)cc2)c1C	-1	1	5	1	14	/	/
CCN(CC)C(=O)CSc1nc2c(sc(=S)n2-c2ccc(C)cc2C)c(=O)[nH]1	-5	-2	-10	2	39*	46*	15*
COCCN(CCOC)Cc1cc(=O)oc2cc(C)c(C)cc12	-1	-5	/	2	2	/	/
COc1ccc(/C=C2\SC(=S)N(N3CCOCC3)C2=O)c(OC)c1	-8	0	5	3	1	/	/
Cc1ccc2nc(-c3ccc(NS(=O)(=O)c4ccc(F)cc4)cc3)sc2c1	-97	-1	-83	-92	48*	60*	24*
Nc1c(C(=O)NCc2ccco2)c2nc3ccccc3nc2n1CCc1ccccc1	-12	-11	-68	-14	21	/	/
CC(C)c1ccc(NC(=O)Cc2c(C(=O)O)n(C)c3ccccc23)cc1	1	-4	-5	-4	51*	31	5.8*
Cc1nn(-c2ccccc2)c(N2CCCC2)c1/C=N/NC(=S)Nc1cc(C(F)(F)F)ccc1Cl	8	4	-5	6	4	/	/
COc1ccc(C(O)P(=O)(OCC(C)C)OCC(C)C)c(OC)c1 (centres undefined)	-2	11	4	1	-6	/	/
N#C/C(=N\Nc1cccc(C(F)(F)F)c1)C(=O)c1ccsc1	3	-4	-6	7	76*	56*	18*
O=C(O)c1[nH]c2ccccc2c1C(c1cc(Cl)cc([N+](=O)[O-])c1O)c1c(C(=O)O)[nH]c2ccccc12	0	1	35	68*	92*	73*	37*
Cc1cc(C)nc(-n2nc(C)cc2NC(=O)CN2CCc3ccccc3C2)n1	-5	2	-8	-2	-6	/	/
Cc1ccc(C#CC(C)(O)C(C)(C)C)cn1 (centres undefined)	5	-5	3	4	-4	/	/
Cc1ccc(OCCSc2nc3ccccc3n2CC(=O)O)c(C(C)C)c1	-1	9	-12	2	38*	41*	9.8*
CC1(C(=O)NS(=O)(=O)c2ccc(Cl)s2)CCN1C(=O)C1(c2ccc(Cl)cc2)CCC1 (centres undefined)	-2	2	/	6	62*	59*	21*
O=C(C/C=N/OCc1ccc(Cl)cc1)c1cnc(-c2ccccc2)s1	0	1	-38	-8	12	/	/
CCN(c1cccc(C)c1)S(=O)(=O)c1ccc2c(c1)NC(=O)CCS2	6	10	-5	3	-2	/	/
O=C(O)COc1ccc(/C=C2/SC(=S)N(Cc3ccccc3)C2=O)cc1	-9	3	-46	-35	76*	85*	52*
COc1cc(/C=C2\S/C(=N/S(=O)(=O)c3ccc(C)cc3)NC2=O)c([N+](=O)[O-])cc1OC	-21	9	4	10	86*	84*	51*
Cc1cccc(NS(=O)(=O)c2ccc3[nH]c(=O)cc(C(=O)OC(C)C(=O)Nc4ccc([N+](=O)[O-])cc4)c3c2)c1 (centres undefined)	-186	16	-113	-81	46*	36*	17*
CCOc1cc(/C=C/C(=O)O)ccc1OCCO	9	4	-1	-4	0	/	/
Cc1[nH]c2ccccc2c1/C=N/NC(=O)c1cccc(Br)c1	/	/	2	/	/	/	/
CC(c1ccccc1)N1C(=O)c2ccc(C(=O)NCc3cccnc3)cc2C1=O (centres undefined)	0	1	-2	4	-7	/	/
N#Cc1c(-c2ccc(Cl)cc2)cc(-c2cccs2)nc1SCC(=O)O	-22	10	-53	-11	66*	62*	25*
SMILES	SIAE inh	TCR-CD3 inh	HTRA1 inhibitor	mABHD4 FP	rCAG RNA binder	rCAG binder conf	DNA CAG counter
CCOc1ccc(-n2c(SCC(=O)Nc3ccc(S(=O)(=O)Nc4cc(C)nc(C)n4)cc3)nnc2-c2cccc(C)c2)cc1	-11	/	/	-28	47*	47*	16*
O[C@@H]1[C@@H](O)[C@H](n2c3ccc(Cl)cc3c3ccc4c5cc(Cl)ccc5[nH]c4c32)OC[C@H]1O	-12	/	/	-1	51*	43*	27*
O=C(NC1CCCC1)c1sc(=S)n2c1[nH]c(=O)c1ccccc12	-9	7	7	12	14	/	/
COc1ccc(Cl)cc1NC(=O)COC(=O)c1cc(NS(=O)(=O)c2cccs2)ccc1O	-31	-6	-51	-44	30	/	/
COc1cccc(C(=O)/C=C/Nc2ccc(S(=O)(=O)Nc3onc(C)c3C)cc2)c1	-4	-4	-4	-2	13	/	/
CC1(C)CC(=O)C(CC2=C(O)CC(C)(C)CC2=O)C(=O)C1	-7	0	5	-3	-1	/	/
CCCCOc1ccc(Nc2cc(Cl)ccc2C(=O)O)cn1	6	7	-7	-1	70*	64*	16*
O=C(O)CC/C(=N\Nc1ccc(S(=O)(=O)N2CCCC2)cc1[N+](=O)[O-])c1cccs1	-2	3	11	26	71*	60*	22*
COc1ccc2cc(C=O)n(C)c2c1	2	-9	-2	6	-3	/	/
CCOc1ccc(NC(=NCc2ccc3c(c2)OCO3)SC2CC(=O)N(c3ccc(C(=O)O)cc3)C2=O)cc1 (centres undefined)	-12	-5	-75	-58	78*	85*	54*
CCOC(=O)C1C(=O)CC(=O)C(C(=O)OCC)C1c1ccc(O)cc1 (centres undefined)	0	-3	3	-1	36*	3	1
CS(=O)(=O)c1ccc2nc(NC(=O)c3cccc(NS(=O)(=O)c4ccc(F)c(F)c4)c3)sc2c1	-77	2	-52	-59	59*	60*	25*
CCCCOc1ccc(S(=O)(=O)NC(=O)C2(C)CCN2C(=O)Cc2ccccc2Cl)cc1 (centres undefined)	-1	2	/	2	44*	38*	9.1*
